This note sets out measurements from PubChem BioAssay AID463146 (The Scripps Research Institute Molecular Screening Center, 2010).

For orientation: inhibition means the change of the read-out against control, counted positive when it falls.

This test deals with Protein phosphatase methylesterase 1 (Homo sapiens) (UniProt Q9Y570). Briefly: PME-1 inhibition in proteomic lysates, late-stage follow-up, cell lysate, gel ABPP, fluorescence, HeLa, MDA-MB-231 (AID 463146). The following applies: HeLa/MDA-MB-231 lysate, FP-Rh gel ABPP fluorescence, at 10 µM (top of the series). Summed up: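 Material: PME-1 in HeLa or MDA-MB-231 lysate / Quantity: soluble proteome at 1 mg/mL total protein / Also added: rhodamine fluorophosphonate activity probe (FP-Rh), 1 µM final / Times: 30 min compound at 25 °C, 20 min probe / Signal: SDS-PAGE separation with in-gel fluorescence scanning of probe labeling / Benchmarks: DMSO high control, gel background low control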
Chain of Protein phosphatase methylesterase 1 (Homo sapiens) (Q9Y570 whole entry, looked up): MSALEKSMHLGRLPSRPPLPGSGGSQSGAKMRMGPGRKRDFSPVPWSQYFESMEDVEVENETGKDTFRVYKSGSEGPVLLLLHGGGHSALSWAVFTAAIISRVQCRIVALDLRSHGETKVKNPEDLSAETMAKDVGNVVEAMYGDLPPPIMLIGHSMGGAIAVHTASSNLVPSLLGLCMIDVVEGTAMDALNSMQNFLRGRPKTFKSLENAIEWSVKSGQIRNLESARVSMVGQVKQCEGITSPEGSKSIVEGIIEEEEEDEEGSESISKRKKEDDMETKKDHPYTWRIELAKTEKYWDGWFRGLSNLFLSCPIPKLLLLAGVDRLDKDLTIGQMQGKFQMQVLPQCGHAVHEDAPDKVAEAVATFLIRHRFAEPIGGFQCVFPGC

In the case of `COC(=O)N1C(=O)[C@@](c2ccccc2)(C2CCCCC2)N1C(=O)OC`, under “HeLa Lysate”, the inhibition is 100%.
Regarding `COC(=O)N1C(=O)[C@](c2ccccc2)(C2CCCC2)N1C(=O)OC`, the inhibition was 100% (HeLa Lysate) and 100% (MDA-MB-231 Lysate).
With `COC(=O)N1C(=O)[C@](c2ccccc2)(C2CCCCC2)N1C(=O)OC`, the inhibition by setting is: (HeLa Lysate) 100%; (MDA-MB-231 Lysate) 100%.
Turning to `COC(=O)N1C(=O)[C@@](c2ccccc2)(C2CCCC2)N1C(=O)OC`, the inhibition (HeLa Lysate) was 100%.
